Reference: ChEMBL document CHEMBL3286094, “Synthesis and biological evaluation of novel bisbenzimidazoles as Escherichia coli topoisomerase IA inhibitors and potential antibacterial agents” (J Med Chem, 2014)
In brackets after ≈: the same amount, converted by molar mass. Activity calls are given as the source filed them. The calls are words filed in the database; no cut-off is given here.

Legend:
Escherichia coli [1] = experiment: Bactericidal activity against ampicillin/tetracycline-resistant Escherichia coli IP18 isolated from water source by agar plating method
Escherichia coli [2] = experiment: Antibacterial activity against chloroamphenicol/ampicillin/kanamycin/trimethoprim/ciprofloxacin/nalidixic acid-resistant Escherichia coli 85 assessed as growth inhibition after 18 to 24 hrs by broth microdilution method; type: functional
Escherichia coli [3] = experiment: Antibacterial activity against chloramphenicol/ampicillin/kanamycin/trimethoprim/ciprofloxacin/nalidixic acid-resistant Escherichia coli 132 assessed as growth inhibition after 18 to 24 hrs by broth microdilution method; type: functional
Escherichia coli [4] = experiment: Antibacterial activity against chloramphenicol/ampicillin/trimethoprim/ciprofloxacin/nalidixic acid-resistant Escherichia coli 59 assessed as growth inhibition after 18 to 24 hrs by broth microdilution method; type: functional
Escherichia coli [5] = experiment: Antibacterial activity against ampicillin/tetracycline/piperacillin-resistant Escherichia coli WB31 isolated from water source assessed as growth inhibition after 18 to 24 hrs by broth microdilution method
Escherichia coli [6] = experiment: Bactericidal activity against ampicillin/trimethoprim/cefazolinl/piperacillin/cefuroxime/cefoxitine/cefepime/cefotaxime-resistant Escherichia coli KP21 isolated from water source by agar plating method
Escherichia coli [7] = experiment: Antibacterial activity against multidrug-resistant Escherichia coli IP9 isolated from water source assessed as growth inhibition after 18 to 24 hrs by broth microdilution method
Escherichia coli [8] = experiment: Antibacterial activity against Escherichia coli DH5[alpha] assessed as growth inhibition after 18 to 24 hrs by broth microdilution method; type: functional
Homo sapiens = species on record: Homo sapiens; experiment: Inhibition of human DNA topoisomerase-1B using supercoiled pHOT1 plasmid DNA as substrate assessed as inhibition of DNA relaxation at 100 uM after 30 mins by agarose gel electrophoresis
Escherichia coli [9] = experiment: Bactericidal activity against ampicillin/trimethoprim/nalidixic acid-resistant Escherichia coli 118 by agar plating method; type: functional
Escherichia coli [10] = experiment: Antibacterial activity against ampicillin/chloramphenicol/tetracycline/trimethoprim/ciprofloxacin-resistant Escherichia coli KK45 isolated from water source assessed as growth inhibition after 18 to 24 hrs by broth microdilution method
Escherichia coli [11] = experiment: Bactericidal activity against Escherichia coli DH5[alpha] by agar plating method; type: functional
[12] = Inhibition of Escherichia coli DNA topoisomerase-1A using supercoiled pHOT1 plasmid DNA as substrate assessed as inhibition of DNA relaxation after 30 mins by agarose gel electrophoresis
Method in brief: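 Supercoiled plasmid DNA incubated with E. coli Topo IA in the presence of compound at […]. Relaxation products were resolved by electrophoresis on 1% agarose gel.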

Escherichia coli [13] = experiment: Bactericidal activity against chloramphenicol/ampicillin/kanamycin/trimethoprim/ciprofloxacin/nalidixic acid-resistant Escherichia coli 132 by agar plating method; type: functional
Escherichia coli [14] = experiment: Antibacterial activity against multidrug-resistant Escherichia coli IS 54 isolated from water source assessed as growth inhibition after 18 to 24 hrs by broth microdilution method; details: IS 54, Water
Escherichia coli [15] = experiment: Antibacterial activity against ampicillin/trimethoprim/piperacillin-resistant Escherichia coli MKNJ isolated from water source assessed as growth inhibition after 18 to 24 hrs by broth microdilution method
Escherichia coli [16] = experiment: Antibacterial activity against tetracycline/trimethoprim-resistant Escherichia coli IST isolated from water source assessed as growth inhibition after 18 to 24 hrs by broth microdilution method
Escherichia coli [17] = experiment: Bactericidal activity against ampicillin/chloramphenicol/tetracycline/trimethoprim/ciprofloxacin-resistant Escherichia coli KK45 isolated from water source by agar plating method
Escherichia coli [18] = experiment: Bactericidal activity against ampicillin/tetracycline/piperacillin-resistant Escherichia coli WB31 isolated from water source by agar plating method
Escherichia coli [19] = experiment: Antibacterial activity against ampicillin/chloramphenicol/ciprofloxacin/gentamicin/tetracycline-resistant Escherichia coli 401 assessed as growth inhibition after 18 to 24 hrs by broth microdilution method; type: functional
Escherichia coli [20] = experiment: Antibacterial activity against ampicillin/trimethoprim/cefazolinl/piperacillin/cefuroxime/cefoxitine/cefepime/cefotaxime-resistant Escherichia coli KP21 isolated from water source assessed as growth inhibition after 18 to 24 hrs by broth microdilution method
Escherichia coli [21] = experiment: Antibacterial activity against ampicillin/kanamycin/trimethoprim/tetracyclin/ciprofloxacin/nalidixic acid-resistant Escherichia coli 81 assessed as growth inhibition after 18 to 24 hrs by broth microdilution method; type: functional
Escherichia coli [22] = experiment: Bactericidal activity against chloroamphenicol/ampicillin/kanamycin/trimethoprim/ciprofloxacin/nalidixic acid-resistant Escherichia coli 85 by agar plating method; type: functional
Escherichia coli [23] = experiment: Antibacterial activity against ampicillin/tetracycline-resistant Escherichia coli IP18 isolated from water source assessed as growth inhibition after 18 to 24 hrs by broth microdilution method
Escherichia coli [24] = experiment: Bactericidal activity against tetracycline/trimethoprim-resistant Escherichia coli IST isolated from water source by agar plating method
Escherichia coli [25] = experiment: Antibacterial activity against chloramphenicol/ampicillin/kanamycin/trimethoprim/ciprofloxacin/nalidixic acid-resistant Escherichia coli 151 assessed as growth inhibition after 18 to 24 hrs by broth microdilution method; type: functional
Escherichia coli [26] = experiment: Bactericidal activity against cefazolinl/ampicillin/piperacillin/cefuroxime/cefepime/cefotaxime/tetracycline/ciprofloxacin-resistant Escherichia coli NG3 isolated from water source by agar plating method
Escherichia coli [27] = experiment: Antibacterial activity against ampicillin/trimethoprim/nalidixic acid-resistant Escherichia coli 118 assessed as growth inhibition after 18 to 24 hrs by broth microdilution method; type: functional
Escherichia coli [28] = experiment: Bactericidal activity against chloramphenicol/ampicillin/kanamycin/trimethoprim/ciprofloxacin/nalidixic acid-resistant Escherichia coli 151 by agar plating method; type: functional
Escherichia coli [29] = experiment: Bactericidal activity against ampicillin/trimethoprim/piperacillin-resistant Escherichia coli MKNJ isolated from water source by agar plating method
Escherichia coli [30] = experiment: Bactericidal activity against ampicillin/ciprofloxacin/gentamicin/tetracycline-resistant Escherichia coli 555 by agar plating method; type: functional
Escherichia coli [31] = experiment: Antibacterial activity against ampicillin/tetracycline/gentamicin-resistant Escherichia coli 451 assessed as growth inhibition after 18 to 24 hrs by broth microdilution method; type: functional
Escherichia coli [32] = experiment: Bactericidal activity against Escherichia coli ATCC 25922 by agar plating method; type: functional
Escherichia coli [33] = experiment: Inhibition of Escherichia coli DNA gyrase using relaxed pHOT1 plasmid DNA as substrate assessed as inhibition of DNA supercoiling up to 100 uM after 30 mins by agarose gel electrophoresis

Compound `CCCN1CCN(c2ccc3nc(-c4ccc5nc(-c6ccc(OC)c(OC)c6)[nH]c5c4)[nH]c3c2)CC1` has an MBC (Escherichia coli [1]) of 8 µg/mL (≈ 16.1 µM), an MIC50 (Escherichia coli [2]) of 8 µg/mL (≈ 16.1 µM) and an MIC90 (Escherichia coli [2]) of 15.2 µg/mL (≈ 30.6 µM). It also gave an MIC50 (Escherichia coli [3]) of 64 µg/mL (≈ 129 µM), an MIC90 (Escherichia coli [3]) of 118 µg/mL (≈ 238 µM) and an MIC50 (Escherichia coli [4]) of 4 µg/mL (≈ 8.05 µM). It also gave an MIC90 (Escherichia coli [4]) of 7.5 µg/mL (≈ 15.1 µM), an MIC50 (Escherichia coli [5]) of 8 µg/mL (≈ 16.1 µM) and an MIC90 (Escherichia coli [5]) of 15.2 µg/mL (≈ 30.6 µM). It also gave an MBC (Escherichia coli [6]) of 16 µg/mL (≈ 32.2 µM), an MIC50 (Escherichia coli [7]) of 8 µg/mL (≈ 16.1 µM) and an MIC90 (Escherichia coli [7]) of 15.4 µg/mL (≈ 31 µM). The MIC50 (Escherichia coli [8]) was 2 µg/mL (≈ 4.03 µM), the MIC90 (Escherichia coli [8]) was 3.2 µg/mL (≈ 6.44 µM) and the inhibition (Homo sapiens) was “Active”. For the same compound, the MBC (Escherichia coli [9]) was 4 µg/mL (≈ 8.05 µM), the MIC50 (Escherichia coli [10]) was 4 µg/mL (≈ 8.05 µM) and the MIC90 (Escherichia coli [10]) was 7.7 µg/mL (≈ 15.5 µM). For the same compound, the MBC (Escherichia coli [11]) was 4 µg/mL (≈ 8.05 µM), the IC50 [12] was 3 µM and the MBC (Escherichia coli [13]) was 128 µg/mL (≈ 258 µM). It also gave an MIC50 (Escherichia coli [14]) of 8 µg/mL (≈ 16.1 µM), an MIC90 (Escherichia coli [14]) of 14.8 µg/mL (≈ 29.8 µM) and an MIC50 (Escherichia coli [15]) of 4 µg/mL (≈ 8.05 µM). The MIC90 (Escherichia coli [15]) was 7.6 µg/mL (≈ 15.3 µM), the MIC50 (Escherichia coli [16]) was 8 µg/mL (≈ 16.1 µM) and the MIC90 (Escherichia coli [16]) was 14.9 µg/mL (≈ 30 µM). For the same compound, the MBC (Escherichia coli [17]) was 8 µg/mL (≈ 16.1 µM), the MBC (Escherichia coli [18]) was 16 µg/mL (≈ 32.2 µM) and the MIC50 (Escherichia coli [19]) was 4 µg/mL (≈ 8.05 µM). The MIC90 (Escherichia coli [19]) was 7.2 µg/mL (≈ 14.5 µM), the MIC50 (Escherichia coli [20]) was 8 µg/mL (≈ 16.1 µM) and the MIC90 (Escherichia coli [20]) was 14.8 µg/mL (≈ 29.8 µM). The MIC50 (Escherichia coli [21]) was 8 µg/mL (≈ 16.1 µM), the MIC90 (Escherichia coli [21]) was 14.5 µg/mL (≈ 29.2 µM) and the MBC (Escherichia coli [22]) was 16 µg/mL (≈ 32.2 µM). It also gave an MIC50 (Escherichia coli [23]) of 4 µg/mL (≈ 8.05 µM), an MIC90 (Escherichia coli [23]) of 7.6 µg/mL (≈ 15.3 µM) and an MBC (Escherichia coli [24]) of 16 µg/mL (≈ 32.2 µM). The MIC50 (Escherichia coli [25]) was 8 µg/mL (≈ 16.1 µM), the MIC90 (Escherichia coli [25]) was 15.1 µg/mL (≈ 30.4 µM) and the MBC (Escherichia coli [26]) was 8 µg/mL (≈ 16.1 µM). It also gave an MIC50 (Escherichia coli [27]) of 2 µg/mL (≈ 4.03 µM), an MIC90 (Escherichia coli [27]) of 3.2 µg/mL (≈ 6.44 µM) and an MBC (Escherichia coli [28]) of 16 µg/mL (≈ 32.2 µM). For the same compound, the MBC (Escherichia coli [29]) was 8 µg/mL (≈ 16.1 µM), the MBC (Escherichia coli [30]) was 32 µg/mL (≈ 64.4 µM) and the MIC50 (Escherichia coli [31]) was 4 µg/mL (≈ 8.05 µM). For the same compound, the MIC90 (Escherichia coli [31]) was 7.6 µg/mL (≈ 15.3 µM), the MBC (Escherichia coli [32]) was 16 µg/mL (≈ 32.2 µM) and the inhibition (Escherichia coli [33]) was “inactive”.

`CCOc1ccc(-c2nc3ccc(-c4nc5ccc(N6CCN(CC)CC6)cc5[nH]4)cc3[nH]2)cc1` showed an MBC (Escherichia coli [1]) of 8 µg/mL (≈ 17.1 µM), an MIC50 (Escherichia coli [2]) of 4 µg/mL (≈ 8.57 µM) and an MIC90 (Escherichia coli [2]) of 6.9 µg/mL (≈ 14.8 µM). For the same compound, the MIC50 (Escherichia coli [3]) was 4 µg/mL (≈ 8.57 µM), the MIC90 (Escherichia coli [3]) was 7.2 µg/mL (≈ 15.4 µM) and the MIC50 (Escherichia coli [4]) was 4 µg/mL (≈ 8.57 µM). For the same compound, the MIC90 (Escherichia coli [4]) was 7.4 µg/mL (≈ 15.9 µM), the MIC50 (Escherichia coli [5]) was 4 µg/mL (≈ 8.57 µM) and the MIC90 (Escherichia coli [5]) was 7.2 µg/mL (≈ 15.4 µM). The MBC (Escherichia coli [6]) was 8 µg/mL (≈ 17.1 µM), the MIC50 (Escherichia coli [7]) was 4 µg/mL (≈ 8.57 µM) and the MIC90 (Escherichia coli [7]) was 7.2 µg/mL (≈ 15.4 µM). The MIC50 (Escherichia coli [8]) was 0.5 µg/mL (≈ 1.07 µM), the MIC90 (Escherichia coli [8]) was 0.7 µg/mL (≈ 1.5 µM) and the inhibition (Homo sapiens) was “Active”. For the same compound, the MBC (Escherichia coli [9]) was 2 µg/mL (≈ 4.29 µM), the MIC50 (Escherichia coli [10]) was 4 µg/mL (≈ 8.57 µM) and the MIC90 (Escherichia coli [10]) was 7.5 µg/mL (≈ 16.1 µM). The MBC (Escherichia coli [11]) was 1 µg/mL (≈ 2.14 µM), the IC50 [12] was 5.8 µM and the MBC (Escherichia coli [13]) was 8 µg/mL (≈ 17.1 µM). The MIC50 (Escherichia coli [14]) was 4 µg/mL (≈ 8.57 µM), the MIC90 (Escherichia coli [14]) was 7.1 µg/mL (≈ 15.2 µM) and the MIC50 (Escherichia coli [15]) was 4 µg/mL (≈ 8.57 µM). The MIC90 (Escherichia coli [15]) was 7.6 µg/mL (≈ 16.3 µM), the MIC50 (Escherichia coli [16]) was 4 µg/mL (≈ 8.57 µM) and the MIC90 (Escherichia coli [16]) was 3.7 µg/mL (≈ 7.93 µM). The MBC (Escherichia coli [17]) was 8 µg/mL (≈ 17.1 µM), the MBC (Escherichia coli [18]) was 8 µg/mL (≈ 17.1 µM) and the MIC50 (Escherichia coli [19]) was 2 µg/mL (≈ 4.29 µM). The MIC90 (Escherichia coli [19]) was 3.7 µg/mL (≈ 7.93 µM), the MIC50 (Escherichia coli [20]) was 4 µg/mL (≈ 8.57 µM) and the MIC90 (Escherichia coli [20]) was 6.8 µg/mL (≈ 14.6 µM). It also gave an MIC50 (Escherichia coli [21]) of 4 µg/mL (≈ 8.57 µM), an MIC90 (Escherichia coli [21]) of 6.5 µg/mL (≈ 13.9 µM) and an MBC (Escherichia coli [22]) of 8 µg/mL (≈ 17.1 µM). It also gave an MIC50 (Escherichia coli [23]) of 4 µg/mL (≈ 8.57 µM), an MIC90 (Escherichia coli [23]) of 7.6 µg/mL (≈ 16.3 µM) and an MBC (Escherichia coli [24]) of 8 µg/mL (≈ 17.1 µM). For the same compound, the MIC50 (Escherichia coli [25]) was 4 µg/mL (≈ 8.57 µM), the MIC90 (Escherichia coli [25]) was 6.8 µg/mL (≈ 14.6 µM) and the MBC (Escherichia coli [26]) was 8 µg/mL (≈ 17.1 µM). The MIC50 (Escherichia coli [27]) was 1 µg/mL (≈ 2.14 µM), the MIC90 (Escherichia coli [27]) was 1.4 µg/mL (≈ 3 µM) and the MBC (Escherichia coli [28]) was 8 µg/mL (≈ 17.1 µM). For the same compound, the MBC (Escherichia coli [29]) was 8 µg/mL (≈ 17.1 µM), the MBC (Escherichia coli [30]) was 16 µg/mL (≈ 34.3 µM) and the MIC50 (Escherichia coli [31]) was 2 µg/mL (≈ 4.29 µM). The MIC90 (Escherichia coli [31]) was 3.6 µg/mL (≈ 7.72 µM), the MBC (Escherichia coli [32]) was 4 µg/mL (≈ 8.57 µM) and the inhibition (Escherichia coli [33]) was “inactive”.
